Measured values taken from ChEMBL document CHEMBL4725282, “Discovery of a Conformationally Constrained Oxazolidinone with Improved Safety and Efficacy Profiles for the Treatment of Multidrug-Resistant Tuberculosis” (J Med Chem, 2020).

Legend:
[1] = Genotoxicity in CHO-WBL cells assessed as chromosome aberration at 20 to 150 ug/ml incubated for 3 hrs followed by compound washout and measured after 17 hrs in absence of S9 fraction by Giemsa staining based; assay type: toxicity, cell-based, Cricetulus griseus; conditions: chinese hamster, dose 20-150 µg/ml
Procedure, shortened: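 CHO-WBL cells in McCoy's 5A with 10% FBS, seeded 20-24 h before treatment. Compound in DMSO, with or without serum-free S-9 mix. Treatment either 3 h, then HBSS wash and 17 h further culture, or 20 h; harvest at 20 h from treatment start. Colcemid 0.1 μg/mL for the final 2 h, hypotonic KCl, methanol:acetic acid fixation, Giemsa stain. 300 metaphases per concentration (150 per duplicate flask) scored.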

[2] = Toxicity in male Sprague-Dawley rat assessed as histopathological changes at 50 to 450 mg/kg/day, po administered for 4 weeks followed by 2 week recovery period; assay type: organism-based; conditions: in vivo, 672 h, dose 50-450 mg/kg/day
[3] = Toxicity in male Sprague-Dawley rat assessed as ophthalmic changes at 50 to 450 mg/kg/day, po administered for 4 weeks measured post last dose; assay type: organism-based; conditions: in vivo, 672 h, dose 50-450 mg/kg/day
[4] = Toxicity in male Sprague-Dawley rat assessed as change in hemoglobin count at 450 mg/kg/day, po administered for 4 weeks followed by 2 week recovery period (Rvb =144 +/- 5 g/L); assay type: organism-based; conditions: in vivo, 672 h
[5] = Toxicity in male Sprague-Dawley rat assessed as change in hematocrit level at 450 mg/kg/day, po administered for 4 weeks followed by 2 week recovery period (Rvb =45.2 +/- 1.7 %); assay type: organism-based; conditions: in vivo, 672 h

CC(=O)NC[C@@H]1OC(=O)N2c3cc(F)c(N4CCSCC4)cc3OC[C@@H]12
Activity [1]: Non-Toxic | Activity [2]: Non-Toxic | Activity [3]: Non-Toxic | Activity [4]: 139 g/L | Activity [5]: 43.8%
